Measurements reported in the RNAGym collection of RNA variant scans (doi:10.1126/science.aae0568).
Fewer inactive variants are shown than the library holds.

B1: tRNA (parent)
chain: GUUCCGUUGGCGUAAUGGUAACGCGUCUCCCUCCUAAGGAGAAGACUGCGGGUUCGAGUCCCGUACGGAACG

Variants of: B1
Assay: yeast fitness relative to wild type (ratio to wild type); higher = fitter; tRNA-Arg(CCU), competitive growth, 37 C, YPD
Summary of the method: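 Variants of the tRNA-Arg(CCU) gene were chemically synthesised with a 3% per-site mutation rate across 69 sites and placed at the native genomic locus in Saccharomyces cerevisiae. Six parallel replicates of the pooled strains were competed in YPD at 37°C for 24 hours, and gene amplicons from the start and end populations were read by 100-nucleotide paired-end sequencing. Darwinian fitness relative to wild type was derived from changes in genotype frequencies. Genotypes required ≥ 100 starting reads, and estimates < 0.5 were set to 0.5.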

Variant	yeast fitness
GUUCCGUUGGCGUAAUGGUAACGCGUCACCCUCCUAAGGAGAAGACUGCGGGUUCGAGUCACGUACGGAACG	0.612
GUUCCGUUGGCGUAAUGGUAACGCGUCACCCUCCUAAGGAGAAGACUGCGGGUUCGAGUCGGGUACGGAACG	0.533
GUUCCGUUGGCGUAAUGGUAACGCGUCACCCUCCUAAGGAGAAGACUGCGGGUUCGAGUCCUGUACGGAACG	0.86
GUUCCGUUGGCGUAAUGGUAACGCGUCACCCUCCUAAGGAGAAGACUGCGGGUUCGAGUCCCGUAUGAAACG	≤ 0.5
GUUCCGUUGGCGUAAUGGUAACGCGUCACCCUCCUAAAGAGAAGACUGCGGGUUCGAGUCCCGUACGGAACG	0.772
GUUCCGUUGGCGUAAUGGUAACGCGUCACCCUCCUAAAGAGAAGACUGCGGGUUGGAGUCCCGUACGGAACG	≤ 0.5
GUUCCGUUGGCGUAAUGGUAACGCGUCACCCUCCUAACGAGAAGACUGCGGGUUCGAGUCCCGUACGGAACG	0.541
GUUCCGUUGGCGUAAUGGUAACGCGUCACCCUCCUAACGAAAAGAAUGCGGGUUCGAGUCCCGUACGGAACG	≤ 0.5
GUUCCGUUGGCGUAAUGGUAACGCGUCACCCUCCUAAGAAGAAGAAUGCGGGUUCGCGUCCCGUACGGAACG	≤ 0.5
GUUCCGUUGGCGUAAUGGUAACGCGUCACCCUCCUAAGCAGAAGACUGCGGGUUCGAGUCCCGUACGGAACG	0.552
GUUCCGUUGGCGUAAUGGUAACGCGUCACCCUCCUAAGGAAAAGACUGCGGGUUCGAGUCCCGUACGGAACG	0.697
GUUCCGUUGGCGUAAUGGUAACGCGUCACCCUCCUAAGGAGAAAACUGCAGGUUCGGGUCCCAUACGGAACG	≤ 0.5
GUUCCGUUGGCGUAAUGGUAACGCGUCACCCUCCUAAGGAGAAAACUGCAGGUUCGGGUCCCGUACGCAACG	≤ 0.5
GUUCCGUUGGCGUAAUGGUAACGCGUCACCCUCCUAAGGAGAACACUGCGGGUUCGAGUCCCGUACGGAACG	0.813
GUUCCGUUGGCGUAAUGGUAACGCGUCACCCUCCUAAGGAGAAGACUACGGGUUCGAGUGCCGUACGGAACG	≤ 0.5
GUUCCGUUGGCGUAAUGGUAACGCGUCACCCUCCUAAGGAGAAGACUACGGGUUCGAGUCACGUACGGAACG	≤ 0.5
GUUCCGUUGGCGUAAUGGUAACGCGUCACCCUCCUAAGGAGAAGACUACGGGUUCGACUCCCGUAGGGAACG	≤ 0.5
GUUCCGUUGGCGUAAUGGUAACGCGUCACCCUCCUAAGGAGAAGACUGCCGGUUCGAGUCCCGUACGGAACG	0.609
GUUCCGUUGGCGUAAUGGUAACGCGUCACCCUCCUAAGGAGAAGACUGCGCGUUGGCGUCCCGAACCGAACG	≤ 0.5

Variant	yeast fitness
GUUCCGUUGGCGUAAUGGUAACGCGUCACCCUCCUAAGGAGAAGACUGCGGAUUCGAGUCCCGUACGGAACG	0.705
GUUCCGUUGGCGUAAUGGUAACGCGUCACCCUCCUAAGGAGAAGACUGCGGAUUCGUGUUCCGUGCGAAACG	0.59
GUUCCGUUGGCGUAAUGGUAACGCGUCACCCUCCUAAGGAGAAGACUGCGGAUACGAGUCCCGUACGGAACG	≤ 0.5
GUUCCGUUGGCGUAAUGGUAACGCGUCACCCUCCUAAGGAGAAGACUGCGGGUUCAAGUCCCGUACGGAACG	0.796
GUUCCGUUGGCGUAAUGGUAACGCGUCACCCUCCUAAGGAGAAGACUGCGGGUUCAAGUCCAGUACGGAACG	0.582
GUUCCGUUGGCGUAAUGGUAACGCGUCACCCUCCUAAGGAGAAGACUGCGGGUUCGAAUCCCGUACGGAACG	0.913
GUUCCGUUGGCGUAAUGGUAACGCGUCACCCUCCUAAGGAGAAGACUGCGGGUUCGACUCCCGUACGGAACG	0.798
GUUCCGUUGGCGUAAUGGUAACGCGUCACCCUCCUAAGGAGAAGACUGCGGGUUCGACUCCCGUACGCAACG	≤ 0.5
GUUCCGUUGGCGUAAUGGUAACGCGUCACCCUCCUAAGGAGAAGACUGCGGGUUCGAUUCCCGUCCGGAACG	≤ 0.5
GUUCCGUUGGCGUAAUGGUAACGCGUCACCCUCCUAAGGAGAAGACUGCGGGUUCGAGUCCCGUACAGAACG	0.628
GUUCCGUUGGCGUAAUGGUAACGCGUCACCCUCCUAAGGAGAAGACUGCGGGUUCGAGUCCCGUACGCAACG	0.707
GUUCCGUUGGCGUAAUGGUAACGCGUCACCCUCCUAAGGAGAAGACUGCGGGUUCGAGUCCCGUACGUAACG	0.762
GUUCCGUUGGCGUAAUGGUAACGCGUCACCCACCUAAGGAGAAGACUGCGGGUUGGAGUCCCGUACGGAACG	≤ 0.5
GUUCCGUUGGCGUAAUGGUAACGCGUCACCCCCCUAAGGAGAAGACUGCGGGUUCGAGUCCCGUACGGAACG	0.833
GUUCCGUUGGCGUAAUGGUAACGCGUCACCCCCCUAAGGAGAAGACUGCGGGUUCGAGUCCCGUACGGAGCG	0.604
GUUCCGUUGGCGUAAUGGUAACGCGUCACCCGCCUAAGGAGAAGACUGCGGGUUCGAGUCCCGUUCGGAACG	≤ 0.5
GUUCCGUUGGCGUAAUGGUAACGCGUCACCCGCCUAAGGAGAAGACUGCGGGUUCGAGUCCCGUACGGUACG	≤ 0.5
GUUCCGUUGGCGUAAUGGUAACGCGUCACCCUCCCAAGGAGAAGACUGCGGGUUCGAGUCCCGUACGGAACG	0.753
GUUCCGUUGGCGUAAUGGUAACGCGUCACCCUCCCACGGAGAAGACUGCGGGUUCGAGUCCCGUACGGAACG	0.647
